The source of these data is ChEMBL document CHEMBL1144008, “Synthesis, nitric oxide release, and anti-leukemic activity of glutathione-activated nitric oxide prodrugs: Structural analogues of PABA/NO, an anti-cancer lead compound” (Bioorg Med Chem, 2008).

SMILES strings stand for the structures.

The subject of one experiment is HL-60. The experiment can be described thus: Antiproliferative activity against human HL60 cells by MTS assay. It is filed as functional, cell-based. A digest of the protocol: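 HL-60 human myeloid leukemia cells grown in RPMI 1640 with 10% FBS, 37 °C, 5% CO2. Seeded 10,000 cells/100 µL; compounds (DMSO stocks serially diluted in PBS, final DMSO 0.5%) added 24 h after plating. Viable cells read by MTS after 3 days. IC50 from nonlinear fit of absorbance vs concentration to a Hill-slope equation.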

A short description of experiment [1]: Nitric oxide release at 100 to 150 nM in pH7.4 in presence of GSH. Format: functional. In a few lines:
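Performed in 0.1 M pH 7.4 phosphate buffer with 1 mM GSH, sparged with inert gas until detector baseline was steady. Prodrug stock injected to final 100–150 nM. NO release followed at 37 °C. Area under the release curve integrated to give mol NO released per mol compound.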

In the case of `CN(C)/[N+]([O-])=N/Oc1cc(OC(=O)c2ccc(N)cc2)c([N+](=O)[O-])cc1[N+](=O)[O-]`, it took 13 µM to reach half-maximal inhibition with HL-60 (IC50). Moreover, the Activity in experiment [1] is 63%.
`COc1ccc2cc(C(C)C(=O)Oc3cc(O/N=[N+](\[O-])N(C)C)c([N+](=O)[O-])cc3[N+](=O)[O-])ccc2c1` (stereo not given): in the experiment with HL-60, the IC50 was over 25 µM. Moreover, the Activity in experiment [1] amounted to 5%.
`CN(C(=O)c1ccccc1)c1cc(O/N=[N+](\[O-])N(C)C)c([N+](=O)[O-])cc1[N+](=O)[O-]`: in the experiment with HL-60, inhibition was half-maximal at 1.6 µM (IC50). Also, the Activity in experiment [1] was 99%.
For `CN(C)/[N+]([O-])=N/Oc1cc(OC(=O)c2ccccc2)c([N+](=O)[O-])cc1[N+](=O)[O-]` the same measures were over 25 µM and 15%.
`CN(C)c1ccc(C(=O)Oc2cc(O/N=[N+](\[O-])N(C)C)c([N+](=O)[O-])cc2[N+](=O)[O-])cc1` displayed an IC50 in the experiment on HL-60 of over 25 µM. The Activity in experiment [1] amounted to 30%.
The compound `CC(=O)Nc1ccc(C(=O)Oc2cc(O/N=[N+](\[O-])N(C)C)c([N+](=O)[O-])cc2[N+](=O)[O-])cc1` yielded an IC50 with HL-60 of 22 µM. For the same compound, the Activity in experiment [1] was 20%.
Compound `CN(C)/[N+]([O-])=N\Oc1cc(O)c([N+](=O)[O-])cc1[N+](=O)[O-]` displayed an IC50 in the experiment with HL-60 of over 25 µM. Also, the Activity in experiment [1] was 0%.
For `CCN(C(=O)c1ccccc1)c1cc(O/N=[N+](\[O-])N(C)C)c([N+](=O)[O-])cc1[N+](=O)[O-]` the same measures were 1.4 µM and 100%.
Regarding `CN(C)/[N+]([O-])=N/Oc1cc(Nc2ccc(CO)cc2)c([N+](=O)[O-])cc1[N+](=O)[O-]`, the IC50 in the experiment with HL-60 is 6.8 µM. For the same compound, the Activity in experiment [1] was 100%.
Turning to `CC(C)Cc1ccc(C(C)C(=O)Oc2cc(O/N=[N+](\[O-])N(C)C)c([N+](=O)[O-])cc2[N+](=O)[O-])cc1` (stereo not given), the IC50 in the experiment with HL-60 is over 25 µM. In addition, the Activity in experiment [1] turned out to be 0%.
For `CNc1ccc(C(=O)Oc2cc(O/N=[N+](\[O-])N(C)C)c([N+](=O)[O-])cc2[N+](=O)[O-])cc1`, the IC50 in the experiment with HL-60 is 3.9 µM. In experiment [1], the Activity came to 73%.
The corresponding values for `CC(=O)Nc1ccc(S(=O)(=O)Oc2cc(O/N=[N+](\[O-])N(C)C)c([N+](=O)[O-])cc2[N+](=O)[O-])cc1` are 3.9 µM and 96%.
Compound `CC(=O)Nc1ccc(Oc2cc(O/N=[N+](\[O-])N(C)C)c([N+](=O)[O-])cc2[N+](=O)[O-])cc1` returned an IC50 in the experiment with HL-60 of 2.3 µM. Further, the Activity in experiment [1] came out at 93%.
The corresponding values for `CN(C)/[N+]([O-])=N/Oc1cc(OC(=O)c2cccnc2)c([N+](=O)[O-])cc1[N+](=O)[O-]` are over 25 µM and 4%.
`CC(=O)Oc1ccccc1C(=O)Oc1cc(O/N=[N+](\[O-])N(C)C)c([N+](=O)[O-])cc1[N+](=O)[O-]` came in with an IC50 in the experiment on HL-60 of over 25 µM. For the same compound, the Activity in experiment [1] came to 7%.
